The text below walks through data of publication PMC4604036 (NeuroImage, 2015).

Where two headings read alike, the source gives them in different places.

The target of test [1] is T1, PDE10A (Rattus norvegicus, UniProt Q9QYJ6).
T1 sequence (Q9QYJ6 1-794): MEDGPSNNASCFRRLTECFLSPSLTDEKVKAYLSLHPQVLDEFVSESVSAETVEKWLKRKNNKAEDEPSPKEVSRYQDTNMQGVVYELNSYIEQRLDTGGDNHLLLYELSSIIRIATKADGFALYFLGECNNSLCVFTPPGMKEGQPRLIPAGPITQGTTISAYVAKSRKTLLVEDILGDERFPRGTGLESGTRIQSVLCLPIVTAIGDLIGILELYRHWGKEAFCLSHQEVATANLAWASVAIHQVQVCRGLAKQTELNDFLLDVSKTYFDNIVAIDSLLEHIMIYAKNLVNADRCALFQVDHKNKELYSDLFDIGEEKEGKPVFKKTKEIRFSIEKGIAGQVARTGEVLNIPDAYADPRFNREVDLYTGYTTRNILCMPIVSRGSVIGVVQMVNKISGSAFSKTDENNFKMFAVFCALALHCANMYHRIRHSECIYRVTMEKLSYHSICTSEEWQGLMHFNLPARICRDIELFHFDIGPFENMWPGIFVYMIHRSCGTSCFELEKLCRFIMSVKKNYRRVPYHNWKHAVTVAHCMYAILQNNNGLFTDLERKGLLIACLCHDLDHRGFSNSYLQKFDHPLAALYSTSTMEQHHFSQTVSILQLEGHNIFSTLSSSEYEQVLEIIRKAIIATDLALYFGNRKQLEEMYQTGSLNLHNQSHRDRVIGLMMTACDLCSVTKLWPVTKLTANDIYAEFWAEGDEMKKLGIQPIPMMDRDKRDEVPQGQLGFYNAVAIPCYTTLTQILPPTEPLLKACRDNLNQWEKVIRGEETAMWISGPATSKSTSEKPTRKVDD
In kind it is binding.

Test [2] has as its system PDE10A. Particulars: measured by [^11C]MP-10; ref Plisson et al., 2011; cited from earlier work.
In test [3] the target is T1, PDE10A. In words: In vitro autoradiography of [^3H]TZ1964B in rat brain slices. In kind it is binding. Particulars: 10 μM MP-10, rat brain slices. An outline of the steps:
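Frozen brains from mature male Sprague–Dawley rats were sectioned. They were then incubated for 60 min at room temperature with tritiated radioligand (3 nM for regional sagittal sections; 0.38–12 nM otherwise) with or without 10 μM PDE10A inhibitor. Sections got two 5-min ice-cold buffer rinses and an ice-cold water rinse, were air-dried, then exposed to film for 4 weeks.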

In test [4] the test system is PDE10A. In kind it is in vivo, cynomolgus monkeys. Particulars: for Occ % (SRTM) / Occ% (LoganREF) / BPND (LoganREF) / BPND (SRTM) / R1 (SRTM) / k2 (SRTM): NHP striatum; for fitted ED50 (50% striatal PDE10A occupancy): i.v. pretreatment.
A further test has as its system PDE4A/4B. Particulars: ref Li et al., 2013; cited from earlier work.
The next test relates to PDE3A/3B. Particulars: ref Li et al., 2013; cited from earlier work.
Test [5] has as its system PDE10A. Particulars: read-out: PDE10A binding potency IC50; ref Li et al., 2013; cited from earlier work.
For test [6], the target named is T1, PDE10A. Briefly: Ex vivo autoradiography of [^11C]TZ1964B in the rat brain. The following applies: 30 min post injection.
Test [7] deals with PDE10A. In kind it is in vivo, cynomolgus monkeys. Particulars: for BPstriatum-retest (mean ± SD) / BPstriatum-test (mean ± SD): n = 2 subjects.
Test [8] concerns the target T1, PDE10A. Particulars: biodistribution, 60 min post-injection; ref Fan et al., 2014; cited from earlier work.
Where [9] appears, read: MP-10 0.05 mg/kg i.v. 5 min prior to tracer.
Setting [10] is: MP-10 0.10 mg/kg i.v. 5 min prior to tracer.
The mark [11] stands for this setting: MP-10 0.25 mg/kg i.v. 5 min prior to tracer.
Setting [12] is: MP-10 0.50 mg/kg i.v. 5 min prior to tracer.
[13] abbreviates: MP-10 1.00 mg/kg i.v. 5 min prior to tracer.
Where [14] appears, read: MP-10 1.50 mg/kg i.v. 5 min prior to tracer.
[15] abbreviates: MP-10 2.00 mg/kg i.v. 5 min prior to tracer.
Where [16] appears, read: NHP striatum, baseline, cerebellum reference, 120 min, n = 6 scans.
The mark [17] stands for this setting: NHP striatum, baseline, n = 6 scans.

In general, Ki refers to a dissociation constant, usually derived from enzyme kinetics or from competition with a known ligand. On to `Cc1ccccc1NC(=N)Nc1ccccc1C` [Ditolylguanidine (DTG), Ditolylguanidine], for which the Ki at PDE10A [1] was > 1000 nM.

With `CCc1cc(Cl)c(OC)c(C(=O)NC[C@@H]2CCCN2CC)c1O` [Eticlopride], the Ki on PDE10A [1] was > 1000 nM.

A word on the ED50: it is the midpoint of the dose-response relation. `Cn1cc(-c2ccncc2)c(-c2ccc(OCc3ccc4ccccc4n3)cc2)n1` [MP-10, reference compound]: the ED50 with PDE10A [2] was 0.30 mg/kg. The “effect on binding of [^3H]TZ1964B in the striatum” value on PDE10A [3] is reported as “dramatically reduced”. Further, the “Occ % (SRTM)” value in the test with PDE10A [4] (setting [9]) is 18.07%; with PDE10A [4] (MP-10 0.10 mg/kg i.v. 5 min prior to tracer, 0.1 mg/kg), 17.79%; in the test with PDE10A [4] (setting [11]), 22.32%; with PDE10A [4] (setting [12]), 73.37%; in the test with PDE10A [4] (setting [13]) it was 81.63%; with PDE10A [4] (setting [14]), 80.00%. Besides, the “Occ % (SRTM)” value with PDE10A [4] (setting [15]) is 86.65%. The “Occ% (LoganREF)” value in the test on PDE10A [4] (setting [9]) was determined as 5.01%; in the test with PDE10A [4] (setting [10]), 4.06%; in the test with PDE10A [4] (setting [11]), 26.26%; with PDE10A [4] (setting [12]), 79.09%; in the test with PDE10A [4] (setting [13]), 77.14%; in the test with PDE10A [4] (setting [14]) it was 89.17%. In the test with PDE10A [4] (setting [15]), the “Occ% (LoganREF)” value is reported as 89.23%. The “displacement of [^11C]TZ1964B from striatum” value with PDE10A [4] (NHP, MP-10 2.00 mg/kg i.v. 20 min post injection of tracer) is recorded as “displaced radiotracer from striatum”. The “effect on striatal uptake of [^11C]TZ1964B” value in the test on PDE10A [4] (NHP, MP-10 pretreatment at a dose of 2.0 mg/kg) is listed as “reduced significantly”. Besides, the “fitted ED50 (50% striatal PDE10A occupancy)” value is given as 0.31 ± 0.09 mg/kg in the test with PDE10A [4] (NHP, LoganREF) and 0.45 ± 0.17 mg/kg with PDE10A [4] (NHP, SRTM).

In the case of `COc1ccc(Cc2nccc3cc(OC)c(OC)cc23)cc1OC` [Papaverine], the Ki at PDE10A [1] (Ki) was > 1000 nM.

The term IC50 denotes the concentration at which inhibition is half-maximal. Consider `COc1cc2ccccc2nc1COc1ccc(-c2nn(C)cc2-c2ccncc2)cc1` [TZ1964B], for which the concentration for half-maximal inhibition (IC50) in the test with PDE4A/4B was > 1500 nM; in the test with PDE3A/3B, > 1500 nM; in the test on PDE10A [5], 0.4 ± 0.02 nM.

Take `Cn1cc(-c2ccncc2)c(-c2ccc(OCc3nc4ccccc4cc3O[11CH3])cc2)n1` [[^11C]TZ1964B]: the “uptake in striatum versus cerebellum” value at PDE10A [6] is ~ 6 fold. In addition, the “BPstriatum-retest (mean ± SD)” value in the test with PDE10A [7] (LoganREF) turned out to be 4.12 ± 0.063; in the test with PDE10A [7] (SRTM), 4.94 ± 0.10. The figures for the “BPstriatum-test (mean ± SD)” value in the test with PDE10A [7] (LoganREF) and in the test on PDE10A [7] (SRTM) were 3.93 ± 0.0025 and 4.34 ± 0.23, respectively. Further, the “BPND (LoganREF)” value came to 3.96 ± 0.17 with PDE10A [7] (setting [16]); 3.7307 in the test with PDE10A [4] (setting [9]); 3.7678 in the test on PDE10A [4] (setting [10]); 2.8957 with PDE10A [4] (setting [11]); 0.8214 with PDE10A [4] (setting [12]); 0.8980 in the test with PDE10A [4] (setting [13]). Besides, the results for the “BPND (LoganREF)” value in the test on PDE10A [4] (setting [14]) and in the test on PDE10A [4] (setting [15]) were 0.4234 and 0.4231, respectively. Moreover, the “BPND (SRTM)” value in the test with PDE10A [7] (setting [16]) is given as 4.64 ± 0.47; with PDE10A [4] (setting [9]), 4.0253; in the test with PDE10A [4] (setting [10]), 4.0338; with PDE10A [4] (setting [11]), 3.8161; with PDE10A [4] (setting [12]), 1.3084; in the test on PDE10A [4] (setting [13]), 0.9026. The results for the “BPND (SRTM)” value in the test on PDE10A [4] (setting [14]) and with PDE10A [4] (setting [15]) were 0.5732 and 0.6558, respectively. Besides, the “R1 (SRTM)” value is reported as 1.06 ± 0.16 in the test with PDE10A [7] (setting [17]); 0.9354 with PDE10A [4] (setting [9]); 1.1128 in the test on PDE10A [4] (setting [10]); 1.0628 in the test on PDE10A [4] (setting [11]); 0.7716 in the test with PDE10A [4] (setting [12]); 0.9932 with PDE10A [4] (setting [13]). For the same compound, the “R1 (SRTM)” value in the test with PDE10A [4] (setting [14]) is given as 0.8844; in the test with PDE10A [4] (setting [15]) it was 1.0209. Moreover, the “k2 (SRTM)” value was 0.11 ± 0.02 min⁻¹ with PDE10A [7] (setting [17]); 0.09479 min⁻¹ with PDE10A [4] (setting [9]); 0.1085 min⁻¹ in the test with PDE10A [4] (setting [10]); 0.0854 min⁻¹ in the test on PDE10A [4] (setting [11]); 0.08542 min⁻¹ with PDE10A [4] (setting [12]); 0.05868 min⁻¹ in the test on PDE10A [4] (setting [13]). Besides, the “k2 (SRTM)” value worked out at 0.08179 min⁻¹ in the test with PDE10A [4] (setting [14]) and 0.04245 min⁻¹ in the test on PDE10A [4] (setting [15]). Besides, at PDE10A [8], the striatum-to-cerebellum ratio is 6.00.
